Data reported in ChEMBL document CHEMBL4411287, “Discovery and optimization of a series of 3-substituted indazole derivatives as multi-target kinase inhibitors for the treatment of lung squamous cell carcinoma” (Eur J Med Chem, 2019).
Converted amounts (≈) assume the structure as drawn. The source made the active and inactive calls. The rule behind the calls is not given here.

How the values were obtained:
[1] = target: Mitogen-activated protein kinase 1 (Homo sapiens) (UniProt P28482); experiment: Inhibition of ERK2 (unknown origin) at 1000 nM relative to control
Mitogen-activated protein kinase 1 (Homo sapiens), sequence (P28482 whole entry): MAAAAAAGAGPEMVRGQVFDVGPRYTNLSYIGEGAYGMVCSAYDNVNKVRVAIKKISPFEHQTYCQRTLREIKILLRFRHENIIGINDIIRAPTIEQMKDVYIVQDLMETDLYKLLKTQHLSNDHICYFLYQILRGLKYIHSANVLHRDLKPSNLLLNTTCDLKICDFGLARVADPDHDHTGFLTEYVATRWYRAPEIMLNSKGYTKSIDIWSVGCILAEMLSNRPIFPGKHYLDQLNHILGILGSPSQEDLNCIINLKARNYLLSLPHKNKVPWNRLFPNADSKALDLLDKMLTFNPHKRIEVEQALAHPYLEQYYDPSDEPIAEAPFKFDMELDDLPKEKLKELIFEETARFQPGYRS

[2] = target: Vascular endothelial growth factor receptor 2 (Homo sapiens) (UniProt P35968); experiment: Inhibition of VEGFR2 (unknown origin) at 1000 nM relative to control
Vascular endothelial growth factor receptor 2 (Homo sapiens), sequence (P35968 whole entry): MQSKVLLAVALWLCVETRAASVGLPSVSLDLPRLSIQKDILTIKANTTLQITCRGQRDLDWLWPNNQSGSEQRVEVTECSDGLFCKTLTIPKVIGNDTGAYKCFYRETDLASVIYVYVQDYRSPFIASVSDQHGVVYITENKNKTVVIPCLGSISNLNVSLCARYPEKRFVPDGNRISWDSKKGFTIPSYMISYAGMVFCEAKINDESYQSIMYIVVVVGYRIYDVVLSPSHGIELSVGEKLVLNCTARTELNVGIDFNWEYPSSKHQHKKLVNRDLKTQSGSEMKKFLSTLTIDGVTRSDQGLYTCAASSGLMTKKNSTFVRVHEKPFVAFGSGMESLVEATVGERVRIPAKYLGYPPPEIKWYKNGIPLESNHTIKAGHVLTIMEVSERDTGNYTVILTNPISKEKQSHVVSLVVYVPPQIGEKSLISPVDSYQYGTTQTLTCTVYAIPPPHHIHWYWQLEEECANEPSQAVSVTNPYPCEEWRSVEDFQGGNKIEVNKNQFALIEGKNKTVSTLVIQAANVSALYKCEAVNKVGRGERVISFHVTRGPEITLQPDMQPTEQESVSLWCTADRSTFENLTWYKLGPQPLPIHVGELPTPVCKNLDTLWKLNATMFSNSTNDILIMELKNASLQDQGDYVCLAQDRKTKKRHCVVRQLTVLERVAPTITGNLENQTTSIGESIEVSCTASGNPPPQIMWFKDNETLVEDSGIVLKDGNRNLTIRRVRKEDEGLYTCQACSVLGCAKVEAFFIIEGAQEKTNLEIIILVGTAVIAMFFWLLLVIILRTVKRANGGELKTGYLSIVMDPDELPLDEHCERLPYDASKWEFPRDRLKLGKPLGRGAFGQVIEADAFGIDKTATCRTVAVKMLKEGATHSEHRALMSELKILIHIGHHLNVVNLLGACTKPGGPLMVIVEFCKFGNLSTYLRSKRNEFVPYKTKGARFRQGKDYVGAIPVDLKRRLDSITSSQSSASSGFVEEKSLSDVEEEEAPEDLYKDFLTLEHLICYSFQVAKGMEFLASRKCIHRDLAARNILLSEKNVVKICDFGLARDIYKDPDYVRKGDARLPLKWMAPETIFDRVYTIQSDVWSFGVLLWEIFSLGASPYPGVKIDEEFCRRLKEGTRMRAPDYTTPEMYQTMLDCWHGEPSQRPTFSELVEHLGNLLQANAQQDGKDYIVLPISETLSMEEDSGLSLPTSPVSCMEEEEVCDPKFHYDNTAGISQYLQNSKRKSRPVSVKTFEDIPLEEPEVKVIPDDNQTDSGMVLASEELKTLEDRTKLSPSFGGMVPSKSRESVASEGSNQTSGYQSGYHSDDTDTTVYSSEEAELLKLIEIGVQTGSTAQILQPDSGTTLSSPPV
Procedure, shortened: (§1)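 ELISA with purified recombinant kinase on plates precoated with poly(Glu,Tyr) 4:1 at 20 µg/mL. ATP 10 µM in HEPES pH 7.4 buffer with MgCl2, MnCl2, Na3VO4 and DTT. Run 60 min at 37 °C. Detected with anti-phosphotyrosine PY99, HRP secondary antibody and o-phenylenediamine, read at 490 nm. Inhibition % = [1 − A490/A490 control]×100. 1% DMSO as negative control.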

[3] = target: Ephrin type-A receptor 2 (Homo sapiens) (UniProt P29317); experiment: Inhibition of EPH-A2 (unknown origin) at 100 nM relative to control
Procedure, shortened: (§2)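 Purified recombinant kinase domains run in ELISA on precoated poly(Glu,Tyr) 4:1 (20 µg/mL) with 10 µM ATP in 50 mM HEPES pH 7.4, 50 mM MgCl2, 0.5 mM MnCl2, 0.2 mM Na3VO4, 1 mM DTT; 1% DMSO control; 60 min at 37 °C. Phosphotyrosine read by PY99 antibody, HRP anti-mouse IgG, OPD/H2O2 at 490 nm; inhibition = [1−A490/A490control]×100%; two separate experiments.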

[4] = target: Vascular endothelial growth factor receptor 1 (Homo sapiens) (UniProt P17948); experiment: Inhibition of VEGFR1 (unknown origin) at 100 nM relative to control; procedure, shortened: as §1
Vascular endothelial growth factor receptor 1 (Homo sapiens), sequence (P17948 whole entry): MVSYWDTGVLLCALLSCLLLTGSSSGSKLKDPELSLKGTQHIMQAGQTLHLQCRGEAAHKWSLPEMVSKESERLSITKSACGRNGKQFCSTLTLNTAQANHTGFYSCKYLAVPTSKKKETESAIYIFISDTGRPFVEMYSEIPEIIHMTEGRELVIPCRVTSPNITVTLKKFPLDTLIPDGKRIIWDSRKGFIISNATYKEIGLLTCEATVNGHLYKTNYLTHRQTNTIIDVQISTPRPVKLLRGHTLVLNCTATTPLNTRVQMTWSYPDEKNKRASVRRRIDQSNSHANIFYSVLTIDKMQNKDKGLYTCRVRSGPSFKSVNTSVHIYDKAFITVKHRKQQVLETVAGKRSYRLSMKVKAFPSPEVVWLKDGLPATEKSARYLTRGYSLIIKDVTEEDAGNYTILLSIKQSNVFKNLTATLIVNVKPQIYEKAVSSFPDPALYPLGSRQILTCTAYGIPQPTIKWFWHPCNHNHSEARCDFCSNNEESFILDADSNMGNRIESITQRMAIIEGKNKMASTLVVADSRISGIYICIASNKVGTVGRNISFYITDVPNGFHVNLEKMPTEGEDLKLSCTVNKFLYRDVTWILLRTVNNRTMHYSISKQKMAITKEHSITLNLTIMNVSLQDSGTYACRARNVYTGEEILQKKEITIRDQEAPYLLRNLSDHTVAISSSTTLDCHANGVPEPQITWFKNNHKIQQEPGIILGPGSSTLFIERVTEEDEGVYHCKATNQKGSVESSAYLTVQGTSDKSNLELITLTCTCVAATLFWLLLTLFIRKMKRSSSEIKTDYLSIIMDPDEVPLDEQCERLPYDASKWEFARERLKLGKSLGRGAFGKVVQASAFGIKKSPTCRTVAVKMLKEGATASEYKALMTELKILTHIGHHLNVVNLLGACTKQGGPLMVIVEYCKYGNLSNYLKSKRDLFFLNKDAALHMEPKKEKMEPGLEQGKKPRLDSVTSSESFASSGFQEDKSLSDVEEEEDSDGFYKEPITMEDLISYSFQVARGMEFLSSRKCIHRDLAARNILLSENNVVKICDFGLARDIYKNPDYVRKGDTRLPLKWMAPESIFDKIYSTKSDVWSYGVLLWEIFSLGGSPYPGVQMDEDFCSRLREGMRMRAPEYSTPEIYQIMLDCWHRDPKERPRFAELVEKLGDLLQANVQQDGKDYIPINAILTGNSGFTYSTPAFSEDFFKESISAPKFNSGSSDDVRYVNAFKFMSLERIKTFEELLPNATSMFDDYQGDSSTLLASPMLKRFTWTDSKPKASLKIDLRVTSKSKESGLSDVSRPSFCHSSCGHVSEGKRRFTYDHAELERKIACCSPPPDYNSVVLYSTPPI

[5] = target: Mitogen-activated protein kinase 3 (Homo sapiens) (UniProt P27361); experiment: Inhibition of ERK1 (unknown origin) at 1000 nM relative to control
Mitogen-activated protein kinase 3 (Homo sapiens), sequence (P27361 whole entry): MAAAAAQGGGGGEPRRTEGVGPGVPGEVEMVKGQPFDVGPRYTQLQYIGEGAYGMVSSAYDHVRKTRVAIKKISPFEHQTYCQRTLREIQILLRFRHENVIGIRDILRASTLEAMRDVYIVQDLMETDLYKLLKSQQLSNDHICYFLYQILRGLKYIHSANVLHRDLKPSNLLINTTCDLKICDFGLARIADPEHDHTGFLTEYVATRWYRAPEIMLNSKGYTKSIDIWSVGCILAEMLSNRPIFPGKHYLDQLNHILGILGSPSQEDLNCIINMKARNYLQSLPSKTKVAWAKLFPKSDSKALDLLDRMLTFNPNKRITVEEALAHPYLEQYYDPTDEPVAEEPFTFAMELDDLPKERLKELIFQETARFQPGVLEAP

[6] = target: Mitogen-activated protein kinase 3 (Homo sapiens) (UniProt P27361); experiment: Inhibition of ERK1 (unknown origin) at 10 nM relative to control
[7] = target: Macrophage colony-stimulating factor 1 receptor (Homo sapiens) (UniProt P07333); experiment: Inhibition of CSF-1R (unknown origin) at 10 nM relative to control
NCI-H2286 = experiment: Antiproliferative activity against human NCI-H2286 cells after 72 hrs by CCK8 assay; settings: NCI-H2286, 72 h
[8] = target: Vascular endothelial growth factor receptor 2 (Homo sapiens) (UniProt P35968); experiment: Inhibition of VEGFR2 (unknown origin) at 100 nM relative to control; procedure, shortened: as §1
[9] = target: Voltage-gated inwardly rectifying potassium channel KCNH2 (Homo sapiens, UniProt Q12809); experiment: Inhibition of human ERG by automated patch clamp electrophysiology assay
Procedure, shortened: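 Automated patch clamp electrophysiology on the hERG channel.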

[10] = Permeability in human Caco2 cells at 5 uM after 120 mins by LC-MS/MS analysis relative to control; assay type: ADME, cell-based; settings: Caco-2, read-out: Fabs
Procedure, shortened: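 Caco-2 (C2BBe1) monolayers grown confluent on collagen-coated transwell membranes. Buffer is HBSS with 10 mM HEPES at pH 7.4 and pH 6.8. Compound 5 µM added to the apical or basolateral side; duplicate samples taken at 120 min and analysed by LC-MS/MS. Results given as Papp A→B and B→A and efflux ratio B→A/A→B.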

[11] = target: Fibroblast growth factor receptor 2 (Homo sapiens) (UniProt P21802); experiment: Inhibition of FGFR2 (unknown origin) at 100 nM relative to control; procedure, shortened: as §2
Fibroblast growth factor receptor 2 (Homo sapiens), sequence (P21802 22-821 limits assumed): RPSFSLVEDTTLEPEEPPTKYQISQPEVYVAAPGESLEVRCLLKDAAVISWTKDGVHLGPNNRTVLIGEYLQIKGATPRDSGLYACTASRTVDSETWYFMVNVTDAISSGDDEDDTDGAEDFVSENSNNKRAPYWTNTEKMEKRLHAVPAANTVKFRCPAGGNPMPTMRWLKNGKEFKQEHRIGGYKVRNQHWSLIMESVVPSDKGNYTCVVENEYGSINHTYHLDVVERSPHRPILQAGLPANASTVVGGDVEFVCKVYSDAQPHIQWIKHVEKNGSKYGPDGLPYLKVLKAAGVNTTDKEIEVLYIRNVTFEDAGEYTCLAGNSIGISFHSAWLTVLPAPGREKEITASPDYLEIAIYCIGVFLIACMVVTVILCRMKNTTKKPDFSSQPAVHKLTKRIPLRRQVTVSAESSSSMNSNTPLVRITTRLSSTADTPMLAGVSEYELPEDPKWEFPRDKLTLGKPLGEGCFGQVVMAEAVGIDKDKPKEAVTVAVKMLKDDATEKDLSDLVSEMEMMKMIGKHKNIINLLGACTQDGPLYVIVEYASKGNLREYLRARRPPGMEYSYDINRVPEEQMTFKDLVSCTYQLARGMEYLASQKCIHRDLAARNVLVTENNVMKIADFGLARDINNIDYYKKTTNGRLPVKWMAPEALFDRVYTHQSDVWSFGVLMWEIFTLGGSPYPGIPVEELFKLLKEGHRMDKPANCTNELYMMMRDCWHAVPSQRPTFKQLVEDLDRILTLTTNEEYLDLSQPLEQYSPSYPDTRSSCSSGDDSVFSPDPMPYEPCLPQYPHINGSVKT

[12] = test system: T1, Discoidin domain-containing receptor 2 (Homo sapiens), Q16832 [I638F]; experiment: Inhibition of DDR2 I638F mutant in human NCI-H2286 cells assessed as decrease in AKT phosphorylation at […] after 2 hrs by Western blot analysis; assay type: cell-based
T1 sequence (whole entry): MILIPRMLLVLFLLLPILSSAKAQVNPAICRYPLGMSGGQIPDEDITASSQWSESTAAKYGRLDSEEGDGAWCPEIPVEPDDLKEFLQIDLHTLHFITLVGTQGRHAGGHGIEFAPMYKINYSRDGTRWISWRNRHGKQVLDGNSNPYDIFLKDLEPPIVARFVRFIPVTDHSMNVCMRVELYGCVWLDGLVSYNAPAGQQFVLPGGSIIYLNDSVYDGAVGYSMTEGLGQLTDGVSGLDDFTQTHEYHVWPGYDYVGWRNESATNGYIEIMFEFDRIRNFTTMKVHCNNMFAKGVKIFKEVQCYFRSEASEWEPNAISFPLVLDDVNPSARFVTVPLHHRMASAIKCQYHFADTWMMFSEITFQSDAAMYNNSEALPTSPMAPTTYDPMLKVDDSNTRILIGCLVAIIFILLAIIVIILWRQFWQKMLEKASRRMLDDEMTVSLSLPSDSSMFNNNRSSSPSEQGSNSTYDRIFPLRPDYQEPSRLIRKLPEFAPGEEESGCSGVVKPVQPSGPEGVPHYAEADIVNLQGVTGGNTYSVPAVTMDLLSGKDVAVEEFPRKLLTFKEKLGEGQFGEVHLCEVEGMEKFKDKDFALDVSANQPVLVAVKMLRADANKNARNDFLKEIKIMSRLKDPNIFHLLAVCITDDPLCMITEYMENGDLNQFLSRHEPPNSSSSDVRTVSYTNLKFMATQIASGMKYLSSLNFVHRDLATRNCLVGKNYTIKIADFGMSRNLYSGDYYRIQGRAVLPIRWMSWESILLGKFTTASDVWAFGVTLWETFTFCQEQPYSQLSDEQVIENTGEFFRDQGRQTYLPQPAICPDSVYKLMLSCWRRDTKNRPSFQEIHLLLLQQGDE
Procedure, shortened: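 NCI-H2286 cells exposed to compound for 2 h at 37 °C and lysed in SDS sample buffer. Lysates run on 10% SDS-PAGE and blotted to nitrocellulose. Membranes probed for phospho- and total DDR2, ERK and Akt, with GAPDH as loading control, and detected by HRP secondary antibody and enhanced chemiluminescence.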

[13] = target: Platelet-derived growth factor receptor alpha (Homo sapiens) (UniProt P16234); experiment: Inhibition of PDGFR-alpha (unknown origin) at 100 nM relative to control; procedure, shortened: as §2
[14] = Solubility of compound; assay type: physicochemical
[15] = target: Proto-oncogene tyrosine-protein kinase Src (Homo sapiens) (UniProt P12931); experiment: Inhibition of c-Src (unknown origin) at 10 nM relative to control; procedure, shortened: as §1
Proto-oncogene tyrosine-protein kinase Src (Homo sapiens), sequence (P12931 2-536 limits assumed): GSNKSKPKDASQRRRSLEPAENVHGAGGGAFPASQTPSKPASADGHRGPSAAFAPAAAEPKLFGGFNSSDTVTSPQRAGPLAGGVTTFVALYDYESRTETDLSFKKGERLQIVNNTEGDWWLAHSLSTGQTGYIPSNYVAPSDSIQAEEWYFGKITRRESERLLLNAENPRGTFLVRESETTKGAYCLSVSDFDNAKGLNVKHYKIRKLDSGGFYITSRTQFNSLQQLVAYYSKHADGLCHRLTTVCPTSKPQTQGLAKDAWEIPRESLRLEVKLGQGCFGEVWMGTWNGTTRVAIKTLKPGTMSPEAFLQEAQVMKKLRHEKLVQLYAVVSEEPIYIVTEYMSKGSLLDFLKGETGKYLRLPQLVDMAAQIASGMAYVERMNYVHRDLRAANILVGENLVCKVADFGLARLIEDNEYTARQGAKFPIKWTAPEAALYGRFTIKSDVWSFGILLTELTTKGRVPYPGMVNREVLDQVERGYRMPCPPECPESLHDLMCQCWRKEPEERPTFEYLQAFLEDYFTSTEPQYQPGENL

[16] = target: Vascular endothelial growth factor receptor 1 (Homo sapiens) (UniProt P17948); experiment: Inhibition of VEGFR1 (unknown origin) at 10 nM relative to control; procedure, shortened: as §1
[17] = Antiproliferative activity against human UM-UC-14 cells harboring FGFR3 mutation after 72 hrs by CCK8 assay; assay type: functional, cell-based; settings: UMUC14, 72 h
Procedure, shortened: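 Cells seeded at low density in growth medium and compounds added the next day. Incubated 72 h, then proliferation read by sulforhodamine B, MTT or CCK-8. IC50 obtained by four-parameter concentration-response curve fitting.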

[18] = target: ALK tyrosine kinase receptor (Homo sapiens) (UniProt Q9UM73); experiment: Inhibition of ALK (unknown origin) at 1000 nM relative to control

`Cc1ccc(C(=O)Nc2cccc(C(F)(F)F)c2)cc1-c1ccc2c(-c3cnn(C4CC4)c3)n[nH]c2c1` gave an inhibition [1] of 2.7%, an inhibition [2] of 100% and an inhibition [3] of 100%. It also gave an inhibition [4] of 46.8%, an inhibition [5] of 3.8% and an inhibition [6] of -2.8%. For the same compound, the inhibition [7] was 65.3%, the IC50 (NCI-H2286) was 93 nM and the inhibition [8] was 99.2%. The IC50 [9] was > 40000 nM, the Fa at 2 h, 5 µM [10] was 48.6% and the inhibition [11] was 95%. The inhibition [12] was “Active”, the inhibition [13] was 75.7% and the solubility [14] was 2 µM (≈ 1 µg/mL). For the same compound, the inhibition [15] was 64.5%, the inhibition [16] was 25.8% and the IC50 [17] was 307 nM. It also gave an inhibition [18] of 93.5%.
